Laboratory results from ChEMBL document CHEMBL4706601, “The endocannabinoid system dual-target ligand N-cycloheptyl-1,2-dihydro-5-bromo-1-(4-fluorobenzyl)-6-methyl-2-oxo-pyridine-3-carboxamide improves disease severity in a mouse model of multiple sclerosis” (Eur J Med Chem, 2020).
Active and inactive are the calls of the source. The rule behind the calls is not given here.

How the values were obtained:
Cannabinoid receptor 2 [1] = target: T1, Cannabinoid receptor 2 (Homo sapiens, UniProt P34972); test: (§1) Competitive antagonist activity at human CB2R expressed in CHO cell membranes assessed as rightward shift of N-cycloheptyl-1,2-dihydro-5-bromo-1-(4-fluoro benzyl)-6-methyl-2-oxo-pyridine-3-carboxamide-induced GTPgammaS binding by measuring fold change in N-cycloheptyl-1,2-dihydro-5-bromo-1-(4-fluoro benzyl)-6-methyl-2-oxo-pyridine-3-carboxamide EC50 at 300 nM preincubated with compound for 30 mins followed by GTPgammaS addition and measured after 90 mins by [35S]GTPgammaS assay; format: functional; conditions: Membrane, time 120.0 min
Outline: (§2)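 hCB2 CHO membranes in GTPγS buffer (10 μM GDP, 0.1 nM [35S]GTPγS, pH 7.4) pre-incubated 30 min with antagonist at 300 nM or 1 µM, then agonist or inverse agonist concentration series, 90 min at 30 °C. EC50 and Emax reported with 95% CI; Schild analysis; controls CP55,940 100 nM and AM630 1 μM; ≥3 experiments in triplicate.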

Cannabinoid receptor 2 [2] = target: T1, Cannabinoid receptor 2; test: (§3) Competitive antagonist activity at human CB2R expressed in CHO cell membranes assessed as N-cycloheptyl-1,2-dihydro-5-bromo-1-(4-fluoro benzyl)-6-methyl-2-oxo-pyridine-3-carboxamide Emax at 300 nM preincubated with compound for 30 mins followed by GTPgammaS addition and measured after 90 mins by [35S]GTPgammaS assay (reference value: 210%); format: functional; conditions: Membrane, filed as antagonist, time 120.0 min; outline: as §2
Cannabinoid receptor 2 [3] = target: T1, Cannabinoid receptor 2; test: as §3, with “100” for “300”; format: functional; conditions: Membrane, filed as antagonist, time 120.0 min
Homo sapiens = species on record: Homo sapiens; test: Selectivity index, ratio of Ki for human CB1R expressed in CHO cell membranes to Ki for human CB2R expressed in CHO cell membranes; format: cell-based
Cannabinoid receptor 2 [4] = target: T1, Cannabinoid receptor 2; test: as §3, with “1000” for “300”; format: functional; conditions: Membrane, filed as antagonist, time 120.0 min; outline: as §2
Cannabinoid receptor 2 [5] = target: T1, Cannabinoid receptor 2; test: as §1, with “100” for “300”; format: functional; conditions: Membrane, time 120.0 min
Cannabinoid receptor 2 [6] = target: T1, Cannabinoid receptor 2; test: Non-competitive antagonist activity at human CB2R expressed in CHO cell membranes assessed as N-cycloheptyl-1,2-dihydro-1-(4-fluorobenzyl)-6-methyl-2-oxo-5-phenyl-pyridine-3-carboxamide Emax at 1000 nM preincubated with compound for 30 mins followed by GTPgammaS addition and measured after 90 mins by [35S]GTPgammaS assay (reference value: -49.9%); format: functional; conditions: Membrane, filed as antagonist, time 120.0 min
Outline: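 hCB2 membranes from stably transfected CHO cells (10 µg) pre-incubated 30 min with antagonist, then an inverse-agonist concentration series added. Buffer: 50 mM Tris-HCl, 3 mM MgCl2, 0.2 mM EDTA, 100 mM NaCl, 0.5% fatty-acid-free BSA, pH 7.4, with 10 µM GDP and 0.1 nM [35S]GTPγS. Incubated 90 min at 30 °C, then filtered. Non-specific binding measured with 10 µM GTPγS. Emax given with 95% CI; at least 3 experiments, each in triplicate.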

Cannabinoid receptor 2 [7] = target: T1, Cannabinoid receptor 2; test: Agonist activity at human CB2R expressed in CHO cell membranes after 90 mins by [35S]GTPgammaS assay; format: functional, Membrane
Outline: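 In-house CHO membranes expressing hCB1 or hCB2 (10 µg) in 50 mM Tris-HCl, 3 mM MgCl2, 0.2 mM EDTA, 100 mM NaCl, 0.5% fatty-acid-free BSA, pH 7.4, with 10 μM GDP and 0.1 nM [35S]GTPγS. Incubated 90 min at 30 °C; antagonist pre-incubated 30 min. Nonspecific binding with 10 μM GTPγS; bound label by filtration and counting; ≥3 experiments in triplicate.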

[8] = target: Cannabinoid receptor 2 (Mus musculus) (UniProt P47936); test: Agonist activity at CB2R in LPS induced mouse BV2 cells assessed as IL-1beta secretion at 10 uM preincubated for 30 mins followed by LPS stimulation for 4 hrs by ELISA (reference value: 734.3 +/-35.1%); format: cell-based; conditions: BV-2, filed as agonist, time 270.0 min
Outline: (§4)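 BV-2 murine microglia grown in high-glucose DMEM with 10% FBS. Treatments in FBS-free medium: test agonist 10 μM for 30 min, then LPS 5 μg/ml for 4 h; SR144528 10 μM given 15 min before agonist. DMSO ≤0.1% final. Medium spun 10 min at 1000×g; IL-1β, IL-6, IL-10 quantified by ELISA; three independent experiments in duplicate.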

[9] = target: Cannabinoid receptor 2 (Mus musculus) (UniProt P47936); test: Agonist activity at CB2R in LPS induced mouse BV2 cells assessed as reduction in IL-1beta secretion at 10 uM preincubated with CB2R antagonist, SR144528 for 15 mins followed by compound additon for 30 mins after LPS stimulation for 4 hrs by ELISA; format: cell-based; conditions: BV-2, time 270.0 min; outline: as §4
Mus musculus [10] = test: (§5) Antiinflammatory activity in MOG (35 to 55 residues)/pertussis toxin-induced experimental autoimmune encephalomyelitis C57BL/6J mouse model assessed as improvement in late stage disease severity at 10 mg/kg, ip dosed once daily for 20 days starting from day 10 to 16 post immunization and measured at day 10 to 19 post treatment; format: functional, organism-based; conditions: time 10-19 day
Outline: (§6)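 Active EAE in mice: 200 µg MOG35-55 in CFA (4 mg/ml M. tuberculosis) s.c. at hips and tail root, plus pertussis toxin 300 ng i.p. after immunization and 48 h later. Daily i.p. dosing (DMSO vehicle) for 20 days from each mouse's onset (day 10–16); onset = day 1. Daily clinical score; multiple t-tests with Holm-Sidak.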

[11] = target: Cannabinoid receptor 1 (Rattus norvegicus) (UniProt P20272); test: Agonist activity at CB1R in Sprague-Dawley rat hippocampal synaptosomes assessed as inhibition of 4-AP evoked glutamate release at 1 uM preincubated for 8 mins followed by 4-AP addition by HPLC analysis; format: subcellular; conditions: Hippocampus
Outline: (§7)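 Rat (male Sprague Dawley, 200-250 g) hippocampal synaptosomes from Percoll gradient, superfused at 37 °C (0.5 ml/min); 4-AP 600 μM for 2 min. Compounds and antagonists (SR141716A, SR144528, 1 μM) added 8 min before 4-AP and kept during it; basal effects tested by 2-min exposure alone. Endogenous glutamate by HPLC as pmol/mg protein; overflow = stimulated minus basal in control chambers; n = 3–9, triplicate.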

[12] = target: Cannabinoid receptor 2 (Mus musculus) (UniProt P47936); test: Agonist activity at CB2R in LPS induced mouse BV2 cells assessed as increase in IL-10 secretion at 10 uM preincubated for 30 mins followed by LPS stimulation for 4 hrs by ELISA; format: cell-based; conditions: BV-2, filed as agonist, time 270.0 min; outline: as §4
Mus musculus [13] = test: as §5, with “reduction” for “improvement”, “clinical scores” for “late stage disease severity”, “from” for “at day”, “19 days” for “19”; format: functional; conditions: time 10-19 day; outline: as §6
Mus musculus [14] = test: Antiinflammatory activity in MOG (35 to 55 residues)/pertussis toxin-induced experimental autoimmune encephalomyelitis C57BL/6J mouse model assessed as improvement in disease severity at 10 mg/kg, ip dosed once daily for 20 days starting from day 10 to 16 post immunization and measured at day 5 to 9 post treatment; format: functional, organism-based; conditions: time 5-9 day; outline: as §6
[15] = target: Cannabinoid receptor 1 (Rattus norvegicus) (UniProt P20272); test: Agonist activity at CB1R in Sprague-Dawley rat hippocampal synaptosomes assessed as inhibition of 4-AP evoked glutamate release at 10 uM preincubated for 8 mins followed by 4-AP addition in presence of 1 to 3 uM CB1R antagonist, SR141716A by HPLC analysis; format: subcellular; conditions: Hippocampus; outline: as §7
[16] = target: Cannabinoid receptor 2 (Mus musculus) (UniProt P47936); test: Agonist activity at CB2R in LPS induced mouse BV2 cells assessed as increase in IL-10 secretion at 10 uM preincubated with CB2R antagonist, SR144528 for 15 mins followed by compound additon for 30 mins after LPS stimulation for 4 hrs by ELISA; format: cell-based; conditions: BV-2, time 270.0 min; outline: as §4

T1 sequence (P34972 whole entry): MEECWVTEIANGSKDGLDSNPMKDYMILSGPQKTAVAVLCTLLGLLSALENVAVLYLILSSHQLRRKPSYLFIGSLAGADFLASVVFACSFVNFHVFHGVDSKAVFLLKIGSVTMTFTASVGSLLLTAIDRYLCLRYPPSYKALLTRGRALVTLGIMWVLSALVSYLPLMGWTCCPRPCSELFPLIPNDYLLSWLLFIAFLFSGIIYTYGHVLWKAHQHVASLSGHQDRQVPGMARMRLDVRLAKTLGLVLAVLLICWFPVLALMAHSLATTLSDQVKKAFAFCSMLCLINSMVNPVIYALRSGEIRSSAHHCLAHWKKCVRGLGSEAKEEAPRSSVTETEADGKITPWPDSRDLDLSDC
Chain of Cannabinoid receptor 2 (Mus musculus) (P47936 whole entry, the tested form may be a part): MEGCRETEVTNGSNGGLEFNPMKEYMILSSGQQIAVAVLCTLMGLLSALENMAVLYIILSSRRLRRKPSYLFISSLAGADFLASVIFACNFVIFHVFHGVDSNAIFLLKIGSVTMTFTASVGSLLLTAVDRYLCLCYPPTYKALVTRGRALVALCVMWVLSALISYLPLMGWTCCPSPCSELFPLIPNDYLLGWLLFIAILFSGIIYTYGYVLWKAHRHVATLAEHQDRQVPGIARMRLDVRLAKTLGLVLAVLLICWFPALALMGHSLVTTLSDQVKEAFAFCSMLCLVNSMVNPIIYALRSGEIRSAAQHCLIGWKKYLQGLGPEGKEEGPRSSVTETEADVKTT
Chain of Cannabinoid receptor 1 (Rattus norvegicus) (P20272 whole entry, the tested form may be a part): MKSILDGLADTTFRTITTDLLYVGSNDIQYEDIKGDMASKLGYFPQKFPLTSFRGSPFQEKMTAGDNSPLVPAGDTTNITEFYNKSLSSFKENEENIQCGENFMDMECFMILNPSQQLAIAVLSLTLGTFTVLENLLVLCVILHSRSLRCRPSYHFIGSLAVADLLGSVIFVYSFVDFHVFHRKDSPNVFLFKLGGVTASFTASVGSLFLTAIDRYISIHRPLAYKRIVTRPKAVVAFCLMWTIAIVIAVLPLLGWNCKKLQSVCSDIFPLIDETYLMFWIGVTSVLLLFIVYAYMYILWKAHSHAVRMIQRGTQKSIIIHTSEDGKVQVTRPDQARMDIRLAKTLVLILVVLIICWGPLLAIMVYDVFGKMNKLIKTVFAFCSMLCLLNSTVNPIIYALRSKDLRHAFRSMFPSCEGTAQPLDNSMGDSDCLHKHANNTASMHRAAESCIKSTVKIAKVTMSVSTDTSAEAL

SMILES	fold change (FC) (Cannabinoid receptor 2 [1])	Emax (Cannabinoid receptor 2 [2])	Emax (Cannabinoid receptor 2 [3])	Ratio Ki (Homo sapiens)	Emax (Cannabinoid receptor 2 [4])	fold change (FC) (Cannabinoid receptor 2 [5])	Emax (Cannabinoid receptor 2 [6])	EC50 (Cannabinoid receptor 2 [7])	Activity [8]	Activity [9]	Activity (Mus musculus [10])	Activity [11]	Activity [12]	inhibition in vivo at 10 mg/kg (Mus musculus [13])	Activity (Mus musculus [14])	Activity [15]	Activity [16]
COc1ccc(-c2cc(C(=O)NC3CCCCCC3)c(=O)n(Cc3ccc(F)cc3)c2C)cc1	19	209%	219%	0.37	208%	8	-24.9%	–	–	–	–	–	–	–	–	–	–
Cc1c(Br)cc(C(=O)NC2CCCCCC2)c(=O)n1Cc1ccc(F)cc1	–	–	–	–	–	–	–	11.6 nM	24.6%	inactive	Active	inactive	484%	50%	inactive	inactive	inactive
